From ChEMBL document CHEMBL1121733, “Synthesis and evaluation of ureido- and vinylureidopenicillins as inhibitors of intraruminal lactic acid production” (J Med Chem, 1981)
Values after ≈ are worked out from the molar mass of the structure shown. One block for each compound: values may come before it.

Experiments:
[1] = Lipophilicity estimated on reversed phase TLC; assay type: physicochemical; settings: silicone oil-coated silica gel plates, 30% MeOH in pH 7.0 buffer
How it was run: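 Reversed-phase TLC on silica gel G plates dipped in 20 vol % silicone oil in hexane and dried. Mobile phase 30 vol % MeOH in pH 7.0 buffer. ΔR_M measured against a reference compound run on every plate, averaged over 2–6 plates.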

[2] = Percent inhibition of lactic acid production by the compound at 0.5 p.p.m.; assay type: functional; set-up: scale not given: the % may be the effect or the level left
How it was run: (§1)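 Screen at 50, 5 and 0.5 µg/mL of incubation contents in strained bovine rumen fluid mixed 1:1 with CO2-saturated glucose/trypticase buffer, 5.5 h at 39 °C. Stopped with metaphosphoric acid, l(+)-lactate measured enzymatically. Expressed as lactate production as % of control incubations without compound.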

[3] = Percent inhibition of lactic acid production by the compound at 5 p.p.m.; assay type: functional; set-up: scale not given: the % may be the effect or the level left; how it was run: as §1
[4] = Percent inhibition of lactic acid production by the compound at 50 p.p.m.; assay type: functional; set-up: scale not given: the % may be the effect or the level left; how it was run: as §1
[5] = test system: Escherichia coli; test: In vitro Minimum inhibitory concentration against Escherichia coli ATCC 25922; assay type: functional
How it was run: (§2)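 Twofold broth microdilution from 200 to 0.0008 µg/mL in brain–heart infusion broth with 0.066 g/L tetrazolium chloride. Inoculum was 1 µL of a 1:10 dilution of an 18 h, 37 °C culture. Plates incubated 16 h at 37 °C, with growth read as red precipitate. Triplicate trays per compound per organism.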

[6] = test system: Staphylococcus aureus; test: (§3) In vitro Minimum inhibitory concentration against Staphylococcus penicillin G resistant); assay type: functional, staphylococcus pureus
How it was run: (§4)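 Broth microdilution in brain–heart infusion broth with 0.066 g/L tetrazolium chloride. Serial twofold dilutions from 200 to 0.0008 µg/mL. Inoculum: 1 µL of a 1:10 dilution of an 18 h, 37 °C culture. Incubated 16 h at 37 °C; growth read as red precipitate. MIC taken from triplicate trays per compound per organism.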

[7] = test system: Streptococcus pyogenes; test: In vitro Minimum inhibitory concentration against Streptococcus pyogenes ATCC 8668; assay type: functional; how it was run: as §2
[8] = test system: Enterococcus faecium; test: In vitro Minimum inhibitory concentration against Streptococcus faecium ATCC 8043-2; assay type: functional; how it was run: as §2
[9] = Effective inhibition concentration for reduction of lactic acid production to less than 10% of control; assay type: functional
How it was run: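 Bovine rumen fluid from a fistulated animal, strained through cheesecloth, mixed 1:1 with CO2-saturated buffer (glucose 27 g/L, trypticase 1.50 g/L, Na2HPO4 4.26 g/L). Compounds retested from 0.5 mg/mL stock serially diluted to 0.004 mg/mL, duplicate tubes, 5.5 h at 39 °C. Stopped with 25% metaphosphoric acid, centrifuged, l(+)-lactate measured enzymatically. Value is the minimum concentration giving lactate below 10% of no-compound control.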

[10] = Effective inhibition concentration for reduction of propionic acid production to less than 95% of control; assay type: functional
How it was run: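 Rumen fluid from a fistulated bovine, strained and mixed 1:1 with CO2-saturated buffer with moderate substrate at normal intraruminal pH (volatile fatty acid model). Retest dilutions from 0.5 mg/mL stock down to 0.004 mg/mL, triplicate tubes, 9 h. Stopped with 25% metaphosphoric acid, centrifuged, propionate measured by GC-FID. Value is the minimum concentration giving propionate below 95% of control.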

[11] = test system: Staphylococcus aureus; test: In vitro Minimum inhibitory concentration against Staphylococcus aureus ATCC 6538P (penicillin G sensitive); assay type: functional; how it was run: as §2
[12] = test system: Staphylococcus aureus; test: as §3; assay type: functional; how it was run: as §4

Delta RM [1]: -0.01
Structure (SMILES): CC1(C)SC2C(NC(=O)Nc3ccc(Cl)cc3)C(=O)N2[C@H]1C(=O)[O-].[Na+] (some centres not stated)
Control [2]: 102%
Control [3]: 112%
Control [4]: 2%

Delta RM [1]: 0.43
Structure (SMILES): CCOc1ccc(/C=C/NC(=O)NC2C(=O)N3C2SC(C)(C)[C@@H]3C(=O)[O-])cc1.[Na+] (some centres not stated)
Control [2]: 0%
Control [3]: 1%
Concentration [9]: 0.31 µg/mL
Dose [10]: > 10 µg/mL
Control [4]: 1%

Delta RM [1]: -0.62
Structure (SMILES): CC1(C)SC2C(NC(=O)NC3CCCCC3)C(=O)N2[C@H]1C(=O)[O-].[Na+] (some centres not stated)
Control [2]: 99%
Control [3]: 0%
Control [4]: 2%

Delta RM [1]: 1.44
Structure (SMILES): CC1(C)SC2C(NC(=O)N/C=C/c3ccc(Cl)c(Cl)c3)C(=O)N2[C@H]1C(=O)[O-].[Na+] (some centres not stated)
Control [2]: 107%
Control [3]: 106%
Control [4]: 1%

Delta RM [1]: 0.66
Structure (SMILES): CC1(C)SC2C(NC(=O)N/C=C/c3cccc4ccccc34)C(=O)N2[C@H]1C(=O)[O-].[Na+] (some centres not stated)
Control [2]: 111%
Control [3]: 0%
Control [4]: 3%

Delta RM [1]: 0.69
Structure (SMILES): CC1(C)SC2C(NC(=O)N/C=C/c3cccc(Br)c3)C(=O)N2[C@H]1C(=O)[O-].[Na+] (some centres not stated)
Control [2]: 142%
Control [3]: 0%
Control [4]: 3%

Delta RM [1]: 0.5
Structure (SMILES): Cc1ccc(/C=C/NC(=O)NC2C(=O)N3C2SC(C)(C)[C@@H]3C(=O)[O-])cc1.[Na+] (some centres not stated)
Control [2]: 0%
Control [3]: 2%
Concentration [9]: 0.31 µg/mL
Dose [10]: > 10 µg/mL
Control [4]: 2%

Delta RM [1]: -0.26
Structure (SMILES): CC1(C)SC2C(NC(=O)N/C=C/c3ccco3)C(=O)N2[C@H]1C(=O)[O-].[Na+] (some centres not stated)
Control [2]: 101%
Control [3]: 89%
Control [4]: 3%

Delta RM [1]: 0.3
Structure (SMILES): C/C(=C\NC(=O)NC1C(=O)N2C1SC(C)(C)[C@@H]2C(=O)[O-])c1ccccc1.[Na+] (some centres not stated)
Control [2]: 87%
Control [3]: 5%
Control [4]: 0%

Delta RM [1]: -0.75
Structure (SMILES): CC1(C)SC2C(NC(=O)Nc3ccccc3)C(=O)N2[C@H]1C(=O)[O-].[Na+] (some centres not stated)
Control [2]: 96%
Control [3]: 110%
Control [4]: 3%

Delta RM [1]: -0.45
Structure (SMILES): COc1cc(/C=C/NC(=O)NC2C(=O)N3C2SC(C)(C)[C@@H]3C(=O)[O-])cc(OC)c1OC.[Na+] (some centres not stated)
Control [2]: 105%
Control [3]: 2%
Control [4]: 8%

Further lines, the compound ahead of its results:

Structure (SMILES): CC1(C)SC2C(NC(=O)N/C=C/C3CCCCC3)C(=O)N2[C@H]1C(=O)[O-].[Na+] (some centres not stated)
MIC [5]: > 200 µg/mL
Delta RM [1]: 0.77
MIC [6]: 50 µg/mL
Control [2]: 0%
MIC [7]: 0.2 µg/mL
Control [3]: 2%
MIC [8]: 50 µg/mL
Concentration [9]: 0.31 µg/mL
Dose [10]: 2.5 µg/mL
MIC [11]: 0.4 µg/mL
Control [4]: 2%

Structure (SMILES): CC1(C)SC2C(NC(=O)NC3CC3c3ccccc3)C(=O)N2[C@H]1C(=O)[O-].[Na+] (some centres not stated)
Delta RM [1]: -0.29
Control [2]: 104%
Control [3]: 4%
Control [4]: 8%

Structure (SMILES): CC1(C)SC2C(NC(=O)N/C=C/c3ccc4c(c3)OCO4)C(=O)N2[C@H]1C(=O)[O-].[Na+] (some centres not stated)
MIC [5]: 100 µg/mL
Delta RM [1]: -0.06
MIC [6]: 50 µg/mL
Control [2]: 0%
MIC [7]: 1.6 µg/mL
Control [3]: 0%
MIC [8]: 200 µg/mL
Concentration [9]: 0.16 µg/mL
Dose [10]: > 10 µg/mL
MIC [11]: 6.25 µg/mL
Control [4]: 4%

Structure (SMILES): CC(C)(C)c1ccc(/C=C/NC(=O)NC2C(=O)N3C2SC(C)(C)[C@@H]3C(=O)O)cc1 (some centres not stated)
Control [2]: 0%
Control [3]: 0%
Concentration [9]: 0.16 µg/mL
Dose [10]: > 10 µg/mL
Control [4]: 0%

Structure (SMILES): CC(C)(C)c1ccc(/C=C/NC(=O)NC2C(=O)N3C2SC(C)(C)[C@@H]3C(=O)O)cc1.CCN(CC)CC (some centres not stated)
Delta RM [1]: 1.31

Structure (SMILES): CC1(C)SC2C(NC(=O)NCc3ccc4ccccc4c3)C(=O)N2[C@H]1C(=O)[O-].[Na+] (some centres not stated)
MIC [5]: > 200 µg/mL
Delta RM [1]: 0
Control [2]: 4%
MIC [7]: 0.05 µg/mL
Control [3]: 4%
MIC [12]: 50 µg/mL
MIC [8]: 3.12 µg/mL
Concentration [9]: 0.08 µg/mL
Dose [10]: 5 µg/mL
MIC [11]: 0.05 µg/mL
Control [4]: 9%

Structure (SMILES): CC1(C)SC2C(NC(=O)N/C=C/c3cccs3)C(=O)N2[C@H]1C(=O)[O-].[Na+] (some centres not stated)
Delta RM [1]: -0.2
Control [2]: 102%
Control [3]: 52%
Control [4]: 0%

Structure (SMILES): CC1(C)S[C@@H]2[C@H](NC(=O)Cc3ccccc3)C(=O)N2[C@H]1C(=O)O [PENICILLIN G]
MIC [5]: 25 µg/mL (≈ 74.8 µM)
MIC [6]: 50 µg/mL (≈ 150 µM)
MIC [7]: 0.01 µg/mL (≈ 0.0299 µM)
MIC [8]: 0.4 µg/mL (≈ 1.2 µM)
MIC [11]: 0.05 µg/mL (≈ 0.15 µM)

Structure (SMILES): CC1(C)SC2C(NC(=O)N/C=C/c3ccc4ccccc4c3)C(=O)N2[C@H]1C(=O)[O-].[Na+] (some centres not stated)
MIC [5]: > 200 µg/mL
Delta RM [1]: 1.05
MIC [6]: 100 µg/mL
Control [2]: 1%
MIC [7]: 3.12 µg/mL
Control [3]: 2%
MIC [8]: 200 µg/mL
Concentration [9]: 0.31 µg/mL
Dose [10]: > 10 µg/mL
MIC [11]: 3.12 µg/mL
Control [4]: 8%

Structure (SMILES): CC1(C)SC2C(NC(=O)N/C=C/c3ccc(Cl)cc3)C(=O)N2[C@H]1C(=O)[O-].[Na+] (some centres not stated)
MIC [5]: > 200 µg/mL
Delta RM [1]: 0.58
MIC [6]: 50 µg/mL
Control [2]: 0%
MIC [7]: 3.12 µg/mL
Control [3]: 2%
MIC [8]: > 200 µg/mL
Concentration [9]: 1.25 µg/mL
Dose [10]: > 10 µg/mL
MIC [11]: 6.25 µg/mL
Control [4]: 10%

Structure (SMILES): CC1(C)SC2C(NC(=O)NCCc3ccc4ccccc4c3)C(=O)N2[C@H]1C(=O)[O-].[Na+] (some centres not stated)
MIC [5]: > 200 µg/mL
Delta RM [1]: 0.89
MIC [6]: 25 µg/mL
Control [2]: 2%
MIC [7]: 0.05 µg/mL
Control [3]: 7%
MIC [8]: 6.25 µg/mL
Concentration [9]: 0.31 µg/mL
Dose [10]: > 10 µg/mL
MIC [11]: 0.1 µg/mL
Control [4]: 9%

Structure (SMILES): CCOC(=O)c1ccc(NC(=O)NC2C(=O)N3C2SC(C)(C)[C@@H]3C(=O)O)cc1 (some centres not stated)
Control [2]: 101%
Control [3]: 95%
Control [4]: 3%

Structure (SMILES): CC1(C)SC2C(NC(=O)NCCc3ccccc3)C(=O)N2[C@H]1C(=O)[O-].[Na+] (some centres not stated)
MIC [5]: 100 µg/mL
Delta RM [1]: -0.6
Control [2]: 4%
MIC [7]: 0.1 µg/mL
Control [3]: 6%
MIC [12]: 50 µg/mL
MIC [8]: 3.12 µg/mL
Concentration [9]: 0.31 µg/mL
Dose [10]: 5 µg/mL
MIC [11]: 0.1 µg/mL
Control [4]: 9%

Structure (SMILES): CC(C)(C)c1ccc(/C=C/NC(=O)NC2C(=O)N3C2SC(C)(C)[C@@H]3C(=O)[O-])cc1.[Na+] (some centres not stated)
MIC [5]: > 200 µg/mL
Delta RM [1]: 1.31
MIC [6]: 100 µg/mL
MIC [7]: 1.6 µg/mL
MIC [8]: > 200 µg/mL
MIC [11]: 3.12 µg/mL

Structure (SMILES): CC(C)NC(=O)NC1C(=O)N2C1SC(C)(C)[C@@H]2C(=O)[O-].[Na+] (some centres not stated)
Delta RM [1]: -2
Control [2]: 108%
Control [3]: 119%
Control [4]: 7%
